Laboratory results: ChEMBL document CHEMBL1134845, “Syntheses and biological activities of a novel group of steroidal derived inhibitors for human Cdc25A protein phosphatase” (J Med Chem, 2001)
Each block holds one molecule with its values, some of them ahead of it.

Experiments:
786-0 [1] = experiment: Growth inhibitory activity was determined against 786-0 cancer cell line of Renal cancer; type: functional; conditions: Homo sapiens
Outline: (§1)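 NCI 60 human tumour cell line screen run at the National Cancer Institute. Cell growth and viability read with the protein stain sulforhodamine B, which binds basic amino acids of cells left attached after washing. […] MG MID is the mean GI50 calculated over all panels.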

A549 = experiment: Growth inhibitory activity was determined against A549/ATCC cancer cell line of non-small cell lung cancer; type: functional, Homo sapiens; conditions: Homo sapiens, A549; outline: as §1
COLO 205 = experiment: Growth inhibitory activity was determined against COLO 205 cancer cell line colon cancer; type: functional, Homo sapiens; conditions: Homo sapiens, COLO 205; outline: as §1
HT-29 [2] = experiment: Inhibition of colon cancer in HT-29 cancer cell lines; type: functional; conditions: Homo sapiens
Outline: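 Soft agar clonogenic assay of anchorage-independent growth, using HT-29 colon and A549 lung adenocarcinoma cells. The value is the compound concentration that cut colony number to 50% of control.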

HCC 2998 = experiment: Growth inhibitory activity was determined against HCC2998 cancer cell line colon cancer; type: functional, Homo sapiens; conditions: Homo sapiens, HCC 2998; outline: as §1
LOX IMVI = experiment: Growth inhibitory activity was determined against LOX IMVI cancer cell line of melanoma; type: functional, Homo sapiens; conditions: Homo sapiens, LOX IMVI; outline: as §1
NCI-H23 = experiment: Growth inhibitory activity was determined against NCI-H23 cancer cell line of non-small cell lung cancer; type: functional, Homo sapiens; conditions: Homo sapiens, NCI-H23; outline: as §1
NCI-H522 = experiment: Growth inhibitory activity was determined against NCI-H522 cancer cell line of non-small cell lung cancer; type: functional; conditions: Homo sapiens; outline: as §1
OVCAR-8 [3] = experiment: Growth inhibitory activity was determined against OVCAR-8 cancer cell line of Ovarian cancer; type: functional; conditions: Homo sapiens; outline: as §1
SN12C [4] = experiment: Growth inhibitory activity was determined against SN12C cancer cell line of Renal cancer; type: functional; conditions: Homo sapiens; outline: as §1
SF-539 = experiment: Growth inhibitory activity was determined against SF-539 cancer cell line of CNS cancer; type: functional; conditions: Homo sapiens; outline: as §1
SF-268 = experiment: Growth inhibitory activity was determined against SF-268 cancer cell line of CNS cancer; type: functional; conditions: Homo sapiens; outline: as §1
SK-MEL-5 = experiment: Growth inhibitory activity was determined against SK-MEL-5 cancer cell line of melanoma; type: functional, Homo sapiens; conditions: Homo sapiens, SK-MEL-5; outline: as §1
UO-31 [5] = experiment: Growth inhibitory activity was determined against UO-31 cancer cell line of Renal cancer; type: functional; conditions: Homo sapiens; outline: as §1
U-251 = experiment: Growth inhibitory activity was determined against U-251 cancer cell line of CNS cancer; type: functional; conditions: Homo sapiens; outline: as §1
PC-3 = experiment: Growth inhibitory activity was determined against PC-3 cancer cell line of Prostate cancer; type: functional; conditions: Homo sapiens; outline: as §1
T47D = experiment: Growth inhibitory activity was determined against T-47D cancer cell line of Breast cancer; type: functional, Homo sapiens; conditions: Homo sapiens, T47D; outline: as §1
OVCAR-3 [6] = experiment: Growth inhibitory activity was determined against OVCAR-3 cancer cell line of Ovarian cancer; type: functional; conditions: Homo sapiens; outline: as §1
BT-549 (Homo sapiens) = experiment: Growth inhibitory activity was determined against BT-549 cancer cell line of Breast cancer; conditions: Homo sapiens, BT-549
786-0 [7] = experiment: Growth inhibitory activity was determined against 786-0 cancer cell line of renal cancer; type: functional; conditions: Homo sapiens; outline: as §1
[8] = target: T1, M-phase inducer phosphatase 1 (Homo sapiens, UniProt P30304); experiment: Inhibitory activity tested against cell division cycle 25A (assay using fluorescein diphosphate (FDP) as substrate)
T1 sequence (P30304 whole entry): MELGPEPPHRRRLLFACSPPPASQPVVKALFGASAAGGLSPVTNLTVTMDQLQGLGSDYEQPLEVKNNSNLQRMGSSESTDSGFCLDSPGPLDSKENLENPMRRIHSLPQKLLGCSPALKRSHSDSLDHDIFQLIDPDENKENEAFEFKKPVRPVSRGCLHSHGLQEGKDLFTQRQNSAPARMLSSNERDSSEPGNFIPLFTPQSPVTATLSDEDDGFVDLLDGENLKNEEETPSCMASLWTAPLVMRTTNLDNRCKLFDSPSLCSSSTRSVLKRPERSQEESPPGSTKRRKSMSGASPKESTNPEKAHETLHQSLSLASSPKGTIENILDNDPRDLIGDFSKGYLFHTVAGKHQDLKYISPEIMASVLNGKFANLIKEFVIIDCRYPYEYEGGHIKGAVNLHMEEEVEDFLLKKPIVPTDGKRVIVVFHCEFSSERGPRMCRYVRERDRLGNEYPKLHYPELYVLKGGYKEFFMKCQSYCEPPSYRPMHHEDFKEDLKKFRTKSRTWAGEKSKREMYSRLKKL
Outline: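 Recombinant human GST-Cdc25A fusion protein, each batch calibrated so that FDP was dephosphorylated linearly over 20 min. Fluorescein diphosphate was the substrate. Reactions ran 15 min at 25 °C in the dark and were stopped with sodium orthovanadate. IC50 came from at least two independent runs, each in triplicate.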

[9] = target: T1, M-phase inducer phosphatase 1; experiment: Inhibitory activity tested against cell division cycle 25A (assay using p-nitro phenyl phosphate (pNPP) as substrate)
HT-29 [10] = experiment: Growth inhibitory activity was determined against HT-29 cancer cell line colon cancer; type: functional, Homo sapiens; conditions: Homo sapiens, HT-29; outline: as §1
OVCAR-3 [11] = experiment: Growth inhibitory activity was determined against OVCAR-3 cancer cell lines of Ovarian cancer; type: functional; conditions: Homo sapiens; outline: as §1
NCI/ADR-RES = experiment: Growth inhibitory activity was determined against NCI/ADR-RES cancer cell line of Breast cancer; type: functional, Homo sapiens; conditions: Homo sapiens, NCI/ADR-RES; outline: as §1
OVCAR-8 [12] = experiment: Growth inhibitory activity was determined against OVCAR-8 cancer cell lines of Ovarian cancer; type: functional; conditions: Homo sapiens; outline: as §1
SN12C [13] = experiment: Growth inhibitory activity was determined against SN12C cancer cell line of renal cancer; type: functional; conditions: Homo sapiens; outline: as §1
UO-31 [14] = experiment: Growth inhibitory activity was determined against UO-31 cancer cell line of renal cancer; type: functional; conditions: Homo sapiens; outline: as §1
[15] = target: Receptor-type tyrosine-protein phosphatase C, CD45 (Homo sapiens) (UniProt P08575); experiment: Inhibitory activity tested against human CD45 (receptor-type tyrosine-protein phosphatase C)
Sequence of Receptor-type tyrosine-protein phosphatase C, CD45 (Homo sapiens) (P08575 whole entry, looked up): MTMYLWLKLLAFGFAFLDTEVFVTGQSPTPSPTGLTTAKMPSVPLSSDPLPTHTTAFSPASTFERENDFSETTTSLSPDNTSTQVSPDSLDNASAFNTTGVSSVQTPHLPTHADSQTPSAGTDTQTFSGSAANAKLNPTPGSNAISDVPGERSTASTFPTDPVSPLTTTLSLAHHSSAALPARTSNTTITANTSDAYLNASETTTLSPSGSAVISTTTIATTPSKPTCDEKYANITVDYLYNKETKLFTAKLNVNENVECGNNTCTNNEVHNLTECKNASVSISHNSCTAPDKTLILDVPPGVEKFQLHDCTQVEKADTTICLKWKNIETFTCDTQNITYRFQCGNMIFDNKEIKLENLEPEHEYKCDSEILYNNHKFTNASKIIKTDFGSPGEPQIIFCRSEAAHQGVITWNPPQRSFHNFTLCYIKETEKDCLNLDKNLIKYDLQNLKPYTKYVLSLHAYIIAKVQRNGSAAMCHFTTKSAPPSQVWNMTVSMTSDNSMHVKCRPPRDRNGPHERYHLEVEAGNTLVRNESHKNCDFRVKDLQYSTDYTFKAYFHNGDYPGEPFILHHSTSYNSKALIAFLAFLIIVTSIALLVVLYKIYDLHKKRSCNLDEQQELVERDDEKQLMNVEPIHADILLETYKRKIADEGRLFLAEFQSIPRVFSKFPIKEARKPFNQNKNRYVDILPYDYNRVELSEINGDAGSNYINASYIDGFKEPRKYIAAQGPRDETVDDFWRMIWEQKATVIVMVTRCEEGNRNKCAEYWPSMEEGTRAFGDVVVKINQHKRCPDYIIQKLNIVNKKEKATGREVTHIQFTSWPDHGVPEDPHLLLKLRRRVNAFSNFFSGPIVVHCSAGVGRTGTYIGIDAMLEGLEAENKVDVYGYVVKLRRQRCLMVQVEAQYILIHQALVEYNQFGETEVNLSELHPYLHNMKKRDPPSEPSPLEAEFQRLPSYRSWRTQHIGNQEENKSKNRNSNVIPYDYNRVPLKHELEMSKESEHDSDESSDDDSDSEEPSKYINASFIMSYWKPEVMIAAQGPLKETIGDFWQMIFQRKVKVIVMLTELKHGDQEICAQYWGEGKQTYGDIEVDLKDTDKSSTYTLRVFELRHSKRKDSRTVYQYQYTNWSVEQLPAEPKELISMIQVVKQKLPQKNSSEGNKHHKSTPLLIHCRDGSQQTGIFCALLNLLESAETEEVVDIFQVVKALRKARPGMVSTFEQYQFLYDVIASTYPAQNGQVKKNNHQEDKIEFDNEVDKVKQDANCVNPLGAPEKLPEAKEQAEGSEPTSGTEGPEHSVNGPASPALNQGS

[16] = substrate: C=C(CCCCC#N)[C@H]1CC[C@]2(C)[C@@H]([C@H](C)CCCC(C)C)CC[C@H]2[C@@H]1CC(=O)O; conditions: 1.25 uM
[17] = substrate: C=C(CCCCC#N)[C@H]1CC[C@]2(C)[C@@H]([C@H](C)CCCC(C)C)CC[C@H]2[C@@H]1CC(=O)O; conditions: 5 uM
[18] = substrate: C=C(CCCCC#N)[C@H]1CC[C@]2(C)[C@@H]([C@H](C)CCCC(C)C)CC[C@H]2[C@@H]1CC(=O)O
[19] = substrate: C=C(CCCCC#N)[C@H]1CC[C@]2(C)[C@@H]([C@H](C)CCCC(C)C)CC[C@H]2[C@@H]1CC(=O)O; remark: listed apart in the source
[20] = substrate: C=C(CCCCC#N)[C@H]1CC[C@]2(C)[C@@H]([C@H](C)CCCC(C)C)CC[C@H]2[C@@H]1CC(=O)O; remark: listed apart in the source
[21] = substrate: C=C(CCCCC#N)[C@H]1CC[C@]2(C)[C@@H]([C@H](C)CCCC(C)C)CC[C@H]2[C@@H]1CC(=O)O; conditions: 0.625 uM
[22] = substrate: C=C(CCCCC#N)[C@H]1CC[C@]2(C)[C@@H]([C@H](C)CCCC(C)C)CC[C@H]2[C@@H]1CC(=O)O; remark: listed apart in the source
[23] = substrate: C=C(CCCCC#N)[C@H]1CC[C@]2(C)[C@@H]([C@H](C)CCCC(C)C)CC[C@H]2[C@@H]1CC(=O)O; conditions: 2.5 uM

- GI50 (786-0 [1]): 4.3 µM
- GI50 (A549): 5.51 µM
- GI50 (COLO 205): 4.75 µM
- GI50 (HT-29 [2]): 4.05 µM
- GI50 (HCC 2998): 4.71 µM
- GI50 (NCI-H23): 5.63 µM
- GI50 (NCI-H522): > 25 µM
- GI50 (OVCAR-8 [3]): 5.19 µM
- GI50 (SK-MEL-5): 5.1 µM
- GI50 (U-251): 5.04 µM
- GI50 (PC-3): 5.51 µM
- GI50 (T47D): 4.92 µM
- GI50 (OVCAR-3 [6]): 4.73 µM
- GI50 (BT-549 (Homo sapiens)): 5.89 µM
Molecule: CC(C)CCC[C@@H](C)[C@H]1CC[C@H]2[C@@H]3CC(=O)O[C@](C)(CCCCC#N)[C@H]3CC[C@]12C
- GI50 (LOX IMVI): 5.35 µM
- GI50 (SN12C [4]): 4.38 µM
- GI50 (SF-539): 5.17 µM
- GI50 (SF-268): > 25 µM
- GI50 (UO-31 [5]): 0.47 µM

- GI50 (786-0 [7]): 8.44 µM
- GI50 (A549): 8.3 µM
- GI50 (COLO 205): 6.13 µM
- IC50 [8]: 5.1 µM
- IC50 [9]: 11.6 µM
- GI50 (HT-29 [10]): 7.76 µM
- GI50 (HCC 2998): 4.43 µM
- GI50 (OVCAR-3 [11]): 5.78 µM
- GI50 (NCI-H23): 4.92 µM
- GI50 (NCI-H522): > 25 µM
- GI50 (OVCAR-8 [12]): 5.13 µM
- GI50 (SK-MEL-5): 9.69 µM
- GI50 (U-251): 6.28 µM
- GI50 (PC-3): 7.21 µM
- GI50 (T47D): 7.3 µM
- GI50 (BT-549 (Homo sapiens)): 4.19 µM
- IC50 [15]: > 100 µM
Molecule: CC(C)CCC[C@@H](C)[C@H]1CC[C@H]2[C@@H]3CC(=O)O[C@](C)(CCCCC(=O)O)[C@H]3CC[C@]12C
- GI50 (NCI/ADR-RES): 5.55 µM
- GI50 (SN12C [13]): 8.3 µM
- GI50 (SF-539): 14.6 µM
- GI50 (SF-268): > 25 µM
- GI50 (UO-31 [14]): 11 µM

B1: M-phase inducer phosphatase 1 (Homo sapiens), P30304 (protein)
chain: MELGPEPPHRRRLLFACSPPPASQPVVKALFGASAAGGLSPVTNLTVTMDQLQGLGSDYEQPLEVKNNSNLQRMGSSESTDSGFCLDSPGPLDSKENLENPMRRIHSLPQKLLGCSPALKRSHSDSLDHDIFQLIDPDENKENEAFEFKKPVRPVSRGCLHSHGLQEGKDLFTQRQNSAPARMLSSNERDSSEPGNFIPLFTPQSPVTATLSDEDDGFVDLLDGENLKNEEETPSCMASLWTAPLVMRTTNLDNRCKLFDSPSLCSSSTRSVLKRPERSQEESPPGSTKRRKSMSGASPKESTNPEKAHETLHQSLSLASSPKGTIENILDNDPRDLIGDFSKGYLFHTVAGKHQDLKYISPEIMASVLNGKFANLIKEFVIIDCRYPYEYEGGHIKGAVNLHMEEEVEDFLLKKPIVPTDGKRVIVVFHCEFSSERGPRMCRYVRERDRLGNEYPKLHYPELYVLKGGYKEFFMKCQSYCEPPSYRPMHHEDFKEDLKKFRTKSRTWAGEKSKREMYSRLKKL
- Vmax [16]: 4260
- Vmax [17]: 632
- Km [18]: 32.3 µM
- Km [19]: 33.6 µM
- Km [20]: 23.1 µM
- Vmax [21]: 4610
- Km [22]: 37.4 µM
- Vmax [23]: 3070
